Data from ChEMBL document CHEMBL4715780, “Biological evaluation of tetracationic compounds based on two 1,4-diazabicyclo[2.2.2]octane moieties connected by different linkers” (Bioorg Med Chem, 2016).

Tests used:
Pseudomonas aeruginosa [1] = test: Bactericidal activity against Pseudomonas aeruginosa ATCC 9027 assessed as reduction in colony forming unit at 10 ug/ml measured at 6 hrs by time kill assay relative to control; assay type: functional; parameters: scale not given: the % may be the effect or the level left; settings: dose 10 µg/ml
Procedure, shortened: (§1)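 Overnight Pseudomonas aeruginosa culture adjusted in Mueller–Hinton broth to about 2.5 × 10⁵ CFU/mL. Compound added at 2.5, 5 or 10 µg/mL, then incubated at 37 °C with shaking (580 rpm) for 22 h. Viable colonies counted on plates at 2, 4, 6, 8 and 22 h. Quantification limit 100 CFU/mL; triplicate.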

Citrobacter freundii = test: Antibacterial activity against Citrobacter freundii ATCC 8090 assessed as bacterial growth inhibition by CLSI protocol based serial microdilution method; assay type: functional
Pseudomonas aeruginosa [2] = test: Bactericidal activity against Pseudomonas aeruginosa ATCC 9027 assessed as colony forming unit at 10 ug/ml measured at 4 hrs by time kill assay (reference value: 1.2 x 10^7 CFU/ml); assay type: functional; settings: dose 10 µg/ml; procedure, shortened: as §1
Pseudomonas aeruginosa [3] = test: Bactericidal activity against Pseudomonas aeruginosa ATCC 9027 assessed as colony forming unit at 10 ug/ml measured at 2 hrs by time kill assay (reference value: 3.6 x 10^5 CFU/ml); assay type: functional; settings: dose 10 µg/ml; procedure, shortened: as §1
Pseudomonas aeruginosa [4] = test: Bactericidal activity against Pseudomonas aeruginosa ATCC 9027 assessed as reduction in colony forming unit at 5 ug/ml measured at 22 hrs by time kill assay relative to control; assay type: functional; parameters: scale not given: the % may be the effect or the level left; settings: dose 5 µg/ml; procedure, shortened: as §1
Pseudomonas aeruginosa [5] = test: Bactericidal activity against Pseudomonas aeruginosa ATCC 9027 assessed as reduction in colony forming unit at 10 ug/ml measured at 4 hrs by time kill assay relative to control; assay type: functional; parameters: scale not given: the % may be the effect or the level left; settings: dose 10 µg/ml; procedure, shortened: as §1
Staphylococcus aureus [6] = test: Bactericidal activity against […] Staphylococcus aureus ATCC 25923 assessed as colony forming unit at 2.5 ug/ml measured at 4 hrs by time kill assay (reference value: 7.8 x 10^6 CFU/ml); assay type: functional; settings: dose 2.5 µg/ml
Procedure, shortened: (§2)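 S. aureus overnight culture was adjusted in MHB to ~8 × 10⁵ CFU/mL. Compound was added and the mixture incubated at 37 °C with shaking (580 rpm) for 22 h. Aliquots were plated for colony counts at 2, 4, 6, 8 and 22 h, with a quantification limit of 100 CFU/mL. Runs were done in triplicate.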

Staphylococcus aureus [7] = test: Antibacterial activity against methicillin-resistant Staphylococcus aureus CEMTC 1850 assessed as bacterial growth inhibition by CLSI protocol based serial microdilution method; assay type: functional
Staphylococcus aureus [8] = test: Antibacterial activity against […] Staphylococcus aureus ATCC 25923 assessed as concentration required to inhibit visible growth by CLSI protocol based serial microdilution method; assay type: functional
Staphylococcus aureus [9] = test: Bactericidal activity against […] Staphylococcus aureus ATCC 25923 assessed as colony forming unit at 2.5 ug/ml measured at 8 hrs by time kill assay (reference value: 2.7 x 10^8 CFU/ml); assay type: functional; settings: dose 2.5 µg/ml; procedure, shortened: as §2
Staphylococcus aureus [10] = test: Bactericidal activity against […] Staphylococcus aureus ATCC 25923 assessed as colony forming unit at 2.5 ug/ml measured at 22 hrs by time kill assay (reference value: 2.9 x 10^9 CFU/ml); assay type: functional; settings: dose 2.5 µg/ml; procedure, shortened: as §2
Staphylococcus aureus [11] = test: Bactericidal activity against […] Staphylococcus aureus ATCC 25923 assessed as colony forming unit at 5 ug/ml measured at 4 hrs by time kill assay (reference value: 7.8 x 10^6 CFU/ml); assay type: functional; settings: dose 5 µg/ml; procedure, shortened: as §2
Staphylococcus aureus [12] = test: Bactericidal activity against […] Staphylococcus aureus ATCC 25923 assessed as colony forming unit at 1.25 ug/ml measured at 2 hrs by time kill assay (reference value: 10^6 CFU/ml); assay type: functional; settings: dose 1.25 µg/ml; procedure, shortened: as §2
Staphylococcus aureus [13] = test: Antibacterial activity against […] Staphylococcus aureus ATCC 25923 assessed as bacterial growth inhibition by CLSI protocol based serial microdilution method; assay type: functional
Salmonella typhimurium = test: Antibacterial activity against Salmonella enterica ATCC 14028 assessed as bacterial growth inhibition by CLSI protocol based serial microdilution method; assay type: functional, Salmonella enterica subsp. enterica serovar Typhimurium
[14] = Cytotoxicity against MDCK cells assessed as cell death incubated for 48 hrs by MTT assay; assay type: cell-based, Canis lupus familiaris; settings: dog
Pseudomonas aeruginosa [15] = test: Bactericidal activity against Pseudomonas aeruginosa ATCC 9027 assessed as reduction in colony forming unit at 5 ug/ml measured at 4 hrs by time kill assay relative to control; assay type: functional; parameters: scale not given: the % may be the effect or the level left; settings: dose 5 µg/ml; procedure, shortened: as §1
Influenza A virus = test: Antiviral activity against Influenza A virus (A/Puerto Rico/8/34 (H1N1) infected in MDCK cells assessed as decrease in viral titer preincubated for 1 hr followed by viral infection and cultivated for 48 hrs followed by supernatant transferred to chicken erythrocyte for 1 hr followed by measuring ability to cause positive hemagglutination; assay type: functional, organism-based; settings: A/Puerto Rico/8/1934(H1N1)
Procedure, shortened: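 MDCK monolayers in MEM were pre-incubated with compound for 1 h at 37 °C, then infected with 10-fold virus dilutions (10⁻¹–10⁻⁶) and held 48 h at 37 °C, 5% CO₂. Supernatant was mixed with an equal volume of 1% chicken erythrocytes, 60 min at room temperature. Titre was taken from the highest dilution giving full agglutination (log₁₀ EID₅₀). Triplicate per concentration.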

[16] = Cytotoxicity against HEK293T cells assessed as reduction in cell viability measured after 24 hrs by MTT assay; assay type: cell-based, HEK-293T; settings: human
Procedure, shortened: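 HEK293T or MCF-7 cells in IMDM with 10% FBS, seeded at 20,000 per well and grown overnight. Compounds at […] in fresh medium for 24 h at 37 °C, 5% CO₂. MTT then added for 4 h, precipitate dissolved overnight in SDS-HCl, absorbance read at 570 nm. Viability expressed relative to untreated cells, giving CC₅₀. Duplicate wells, at least two independent repeats.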

[17] = Selectivity index, ratio of CC50 for HEK293T cells assessed as reduction in cell viability measured after 24 hrs by MTT assay to MIC for Escherichia coli ATCC 25922 assessed as bacterial growth inhibition by CLSI protocol based serial microdilution method; assay type: toxicity; settings: human, read-out: Selectivity Index
Enterococcus faecalis = test: Antibacterial activity against Enterococcus faecalis ATCC 51299 assessed as concentration required to inhibit visible growth by CLSI protocol based serial microdilution method; assay type: functional
Staphylococcus aureus [18] = test: Bactericidal activity against […] Staphylococcus aureus ATCC 25923 assessed as colony forming unit at 1.25 ug/ml measured at 6 hrs by time kill assay (reference value: 1.2 x 10^6 CFU/ml); assay type: functional; settings: dose 1.25 µg/ml; procedure, shortened: as §2
Pseudomonas aeruginosa [19] = test: Antibacterial activity against Pseudomonas aeruginosa ATCC 9027 assessed as concentration required to inhibit visible growth by CLSI protocol based serial microdilution method; assay type: functional
Staphylococcus aureus [20] = test: Antibacterial activity against methicillin-resistant Staphylococcus aureus CEMTC 675 assessed as bacterial growth inhibition by CLSI protocol based serial microdilution method; assay type: functional
[21] = Selectivity index, ratio of CC50 for HEK293T cells assessed as reduction in cell viability measured after 24 hrs by MTT assay to MIC for Proteus vulgaris ATCC 6380 assessed as bacterial growth inhibition by CLSI protocol based serial microdilution method; assay type: toxicity; settings: human, read-out: Selectivity Index
Staphylococcus aureus [22] = test: Bactericidal activity against […] Staphylococcus aureus ATCC 25923 assessed as colony forming unit at 5 ug/ml measured at 8 hrs by time kill assay (reference value: 2.7 x 10^8 CFU/ml); assay type: functional; settings: dose 5 µg/ml; procedure, shortened: as §2
Pseudomonas aeruginosa [23] = test: Bactericidal activity against Pseudomonas aeruginosa ATCC 9027 assessed as colony forming unit at 10 ug/ml measured at 6 hrs by time kill assay (reference value: 10^8 CFU/ml); assay type: functional; settings: dose 10 µg/ml; procedure, shortened: as §1

SMILES	Activity (Pseudomonas aeruginosa [1])	MIC (Citrobacter freundii) [µg/mL]	Activity (Pseudomonas aeruginosa [2]) [CFU/ml]	Activity (Pseudomonas aeruginosa [3]) [CFU/ml]	Activity (Pseudomonas aeruginosa [4])	Activity (Pseudomonas aeruginosa [5])	Activity (Staphylococcus aureus [6]) [CFU/ml]	MIC (Staphylococcus aureus [7]) [µg/mL]	MBC (Staphylococcus aureus [8]) [µg/mL]	Activity (Staphylococcus aureus [9]) [CFU/ml]	Activity (Staphylococcus aureus [10]) [CFU/ml]	Activity (Staphylococcus aureus [11]) [CFU/ml]	Activity (Staphylococcus aureus [12]) [CFU/ml]	MIC (Staphylococcus aureus [13]) [µg/mL]	MIC (Salmonella typhimurium) [µg/mL]	CC50 at 48 h [14] [µg/mL]	Activity (Pseudomonas aeruginosa [15])	EC50 (Influenza A virus) [µg/mL]	CC50 at 24 h [16] [µg/mL]	selectivity ratio at 24 h [17]	other results
CCCCCCCCCCCC[N+]12CC[N+](CCC[N+]34CC[N+](CCCCCCCCCCCC)(CC3)CC4)(CC1)CC2	>=99.9%	1.6	<100	<100	>=99.9%	>=99.9%	<100	1	1.2	<100	<100	<100	<100	0.3	1.6	12.8	>=99.9%	1.9	6.5	4	MBC (Enterococcus faecalis): 3.1 µg/mL; Activity (Staphylococcus aureus [18]): <100 CFU/ml; MBC (Pseudomonas aeruginosa [19]): 3.1 µg/mL; MIC (Staphylococcus aureus [20]): 0.5 µg/mL; selectivity ratio at 24 h [21]: < 1; Activity (Staphylococcus aureus [22]): <100 CFU/ml; Activity (Pseudomonas aeruginosa [23]): <100 CFU/ml
CCCCCCCCCCCC[N+]12CC[N+](Cc3ccccc3C[N+]34CC[N+](CCCCCCCCCCCC)(CC3)CC4)(CC1)CC2	>=99.9%	1.6	<100	<100	>=99.9%	>=99.9%	<100	0.5	1.2	<100	<100	<100	<670	0.6	16	1.9	>=99.9%	1	4	3	MBC (Enterococcus faecalis): 1.6 µg/mL; Activity (Staphylococcus aureus [18]): <100 CFU/ml; MBC (Pseudomonas aeruginosa [19]): 3.1 µg/mL; MIC (Staphylococcus aureus [20]): 0.5 µg/mL; selectivity ratio at 24 h [21]: < 1; Activity (Staphylococcus aureus [22]): <100 CFU/ml; Activity (Pseudomonas aeruginosa [23]): <100 CFU/ml
